Results published in ChEMBL document CHEMBL1165965, “Synthesis and structure-activity relationships of 1,2,3,4-tetrahydropyrido[2,3-b]pyrazines as potent and selective inhibitors of the anaplastic lymphoma kinase” (Bioorg Med Chem, 2010).

Key:
[1] = biological target: T1, Mitogen-activated protein kinase 13 (Homo sapiens) (UniProt O15264); experiment: Inhibition of p38-delta at 1 uM
T1 sequence (whole entry): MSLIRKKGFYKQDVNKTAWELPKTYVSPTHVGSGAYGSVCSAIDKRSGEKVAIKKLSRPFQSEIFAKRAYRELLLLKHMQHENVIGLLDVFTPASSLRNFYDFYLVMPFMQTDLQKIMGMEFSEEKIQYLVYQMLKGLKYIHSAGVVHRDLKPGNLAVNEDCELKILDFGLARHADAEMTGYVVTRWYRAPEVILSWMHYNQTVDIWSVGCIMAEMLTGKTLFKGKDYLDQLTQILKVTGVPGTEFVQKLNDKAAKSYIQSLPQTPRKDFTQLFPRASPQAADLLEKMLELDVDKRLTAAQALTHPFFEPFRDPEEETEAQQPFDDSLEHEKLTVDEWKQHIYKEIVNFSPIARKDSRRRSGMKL

[2] = biological target: T2, Serine/threonine-protein kinase TAO1 (Homo sapiens) (UniProt Q7L7X3); experiment: Inhibition of TAO1 at 1 uM
T2 sequence (whole entry): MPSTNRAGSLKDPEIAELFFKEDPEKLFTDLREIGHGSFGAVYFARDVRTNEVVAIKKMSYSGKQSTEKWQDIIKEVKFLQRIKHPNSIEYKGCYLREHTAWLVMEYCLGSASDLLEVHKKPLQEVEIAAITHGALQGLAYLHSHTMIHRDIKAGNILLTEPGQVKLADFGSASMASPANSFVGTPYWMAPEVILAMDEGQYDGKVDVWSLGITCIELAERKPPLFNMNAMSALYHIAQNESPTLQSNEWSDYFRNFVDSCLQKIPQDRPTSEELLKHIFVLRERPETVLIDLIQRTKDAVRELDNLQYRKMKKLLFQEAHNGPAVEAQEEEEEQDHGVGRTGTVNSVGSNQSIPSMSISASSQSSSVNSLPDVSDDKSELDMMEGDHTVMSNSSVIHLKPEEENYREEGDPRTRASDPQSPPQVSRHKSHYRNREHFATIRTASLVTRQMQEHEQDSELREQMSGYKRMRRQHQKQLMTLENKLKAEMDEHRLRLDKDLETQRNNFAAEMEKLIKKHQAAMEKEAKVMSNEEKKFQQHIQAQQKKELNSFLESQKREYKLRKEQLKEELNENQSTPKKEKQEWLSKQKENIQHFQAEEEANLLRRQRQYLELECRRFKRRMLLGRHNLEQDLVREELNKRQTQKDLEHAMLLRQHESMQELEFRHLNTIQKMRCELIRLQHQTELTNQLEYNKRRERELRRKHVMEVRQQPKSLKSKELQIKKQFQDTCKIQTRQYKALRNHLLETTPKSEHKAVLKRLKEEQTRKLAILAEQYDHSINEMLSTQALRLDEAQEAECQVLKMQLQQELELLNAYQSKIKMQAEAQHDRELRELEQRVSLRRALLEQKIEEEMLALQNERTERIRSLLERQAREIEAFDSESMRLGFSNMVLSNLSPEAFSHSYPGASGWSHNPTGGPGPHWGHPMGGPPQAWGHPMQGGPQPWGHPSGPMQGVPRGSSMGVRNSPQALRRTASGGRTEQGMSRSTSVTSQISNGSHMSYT

[3] = biological target: T3, Serine/threonine-protein kinase 3 (Homo sapiens) (UniProt Q13188); experiment: Inhibition of MST2 at 1 uM
T3 sequence (whole entry): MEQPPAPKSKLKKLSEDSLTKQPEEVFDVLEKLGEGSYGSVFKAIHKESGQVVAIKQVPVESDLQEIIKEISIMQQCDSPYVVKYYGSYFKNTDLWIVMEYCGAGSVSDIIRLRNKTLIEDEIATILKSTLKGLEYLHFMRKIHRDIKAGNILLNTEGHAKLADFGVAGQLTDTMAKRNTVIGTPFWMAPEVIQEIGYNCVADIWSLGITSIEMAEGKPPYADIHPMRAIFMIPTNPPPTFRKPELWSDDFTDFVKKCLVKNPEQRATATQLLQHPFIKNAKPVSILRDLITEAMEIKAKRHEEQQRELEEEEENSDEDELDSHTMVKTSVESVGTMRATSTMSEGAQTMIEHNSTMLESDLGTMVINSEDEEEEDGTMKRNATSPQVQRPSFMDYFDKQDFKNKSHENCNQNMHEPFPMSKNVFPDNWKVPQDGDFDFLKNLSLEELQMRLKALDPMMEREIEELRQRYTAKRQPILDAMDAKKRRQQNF

[4] = system: Phosphatidylinositol 4,5-bisphosphate 3-kinase catalytic subunit alpha isoform (Homo sapiens), P42336 [H1047Y]; experiment: Inhibition of PIK3CA H1047Y mutant at 1 uM
Sequence of Phosphatidylinositol 4,5-bisphosphate 3-kinase catalytic subunit alpha isoform (Homo sapiens), P42336 [H1047Y] (P42336 whole entry H1047Y, canonical isoform): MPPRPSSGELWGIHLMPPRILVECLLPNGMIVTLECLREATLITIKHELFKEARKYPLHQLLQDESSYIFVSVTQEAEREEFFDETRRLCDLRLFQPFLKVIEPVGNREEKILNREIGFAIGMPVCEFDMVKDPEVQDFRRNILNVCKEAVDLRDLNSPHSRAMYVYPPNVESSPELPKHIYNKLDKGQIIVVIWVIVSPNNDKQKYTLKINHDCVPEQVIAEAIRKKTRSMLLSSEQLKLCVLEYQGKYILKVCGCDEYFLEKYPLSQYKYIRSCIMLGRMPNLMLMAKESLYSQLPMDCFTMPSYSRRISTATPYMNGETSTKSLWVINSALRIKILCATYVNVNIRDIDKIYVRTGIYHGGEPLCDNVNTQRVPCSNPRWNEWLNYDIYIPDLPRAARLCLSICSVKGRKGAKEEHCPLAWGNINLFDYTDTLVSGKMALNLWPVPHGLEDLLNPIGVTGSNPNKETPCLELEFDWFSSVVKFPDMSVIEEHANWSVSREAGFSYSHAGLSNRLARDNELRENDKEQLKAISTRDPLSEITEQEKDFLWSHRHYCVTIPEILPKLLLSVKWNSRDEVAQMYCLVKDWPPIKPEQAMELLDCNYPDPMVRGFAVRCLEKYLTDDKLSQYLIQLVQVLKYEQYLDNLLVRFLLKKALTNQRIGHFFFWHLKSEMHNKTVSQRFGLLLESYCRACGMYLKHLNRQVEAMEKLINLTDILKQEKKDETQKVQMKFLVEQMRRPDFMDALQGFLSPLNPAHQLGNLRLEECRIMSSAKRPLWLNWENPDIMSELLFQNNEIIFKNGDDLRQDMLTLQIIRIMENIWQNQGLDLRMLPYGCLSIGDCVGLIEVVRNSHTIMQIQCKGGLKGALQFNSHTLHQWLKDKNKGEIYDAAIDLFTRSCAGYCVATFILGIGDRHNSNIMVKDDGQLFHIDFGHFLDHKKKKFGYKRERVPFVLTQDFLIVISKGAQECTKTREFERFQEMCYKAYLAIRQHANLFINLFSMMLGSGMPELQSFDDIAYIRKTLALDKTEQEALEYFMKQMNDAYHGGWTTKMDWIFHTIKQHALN

[5] = biological target: Cyclin-dependent kinase 9 (Homo sapiens) (UniProt P50750); experiment: Inhibition of CDK9 at 1 uM
Sequence of Cyclin-dependent kinase 9 (Homo sapiens) (P50750 whole entry): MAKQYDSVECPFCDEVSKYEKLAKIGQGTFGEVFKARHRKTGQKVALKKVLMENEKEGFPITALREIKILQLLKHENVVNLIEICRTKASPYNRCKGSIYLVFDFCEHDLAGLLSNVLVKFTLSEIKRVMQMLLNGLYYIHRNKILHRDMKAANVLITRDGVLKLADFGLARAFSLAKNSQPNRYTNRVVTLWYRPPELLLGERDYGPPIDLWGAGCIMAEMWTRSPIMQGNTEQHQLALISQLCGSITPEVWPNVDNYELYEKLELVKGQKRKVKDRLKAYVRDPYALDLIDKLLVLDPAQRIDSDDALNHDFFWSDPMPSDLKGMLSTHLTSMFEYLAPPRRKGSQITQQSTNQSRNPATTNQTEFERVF

[6] = biological target: T4, Cytoplasmic tyrosine-protein kinase BMX (Homo sapiens) (UniProt P51813); experiment: Inhibition of BMX at 1 uM
T4 sequence (whole entry): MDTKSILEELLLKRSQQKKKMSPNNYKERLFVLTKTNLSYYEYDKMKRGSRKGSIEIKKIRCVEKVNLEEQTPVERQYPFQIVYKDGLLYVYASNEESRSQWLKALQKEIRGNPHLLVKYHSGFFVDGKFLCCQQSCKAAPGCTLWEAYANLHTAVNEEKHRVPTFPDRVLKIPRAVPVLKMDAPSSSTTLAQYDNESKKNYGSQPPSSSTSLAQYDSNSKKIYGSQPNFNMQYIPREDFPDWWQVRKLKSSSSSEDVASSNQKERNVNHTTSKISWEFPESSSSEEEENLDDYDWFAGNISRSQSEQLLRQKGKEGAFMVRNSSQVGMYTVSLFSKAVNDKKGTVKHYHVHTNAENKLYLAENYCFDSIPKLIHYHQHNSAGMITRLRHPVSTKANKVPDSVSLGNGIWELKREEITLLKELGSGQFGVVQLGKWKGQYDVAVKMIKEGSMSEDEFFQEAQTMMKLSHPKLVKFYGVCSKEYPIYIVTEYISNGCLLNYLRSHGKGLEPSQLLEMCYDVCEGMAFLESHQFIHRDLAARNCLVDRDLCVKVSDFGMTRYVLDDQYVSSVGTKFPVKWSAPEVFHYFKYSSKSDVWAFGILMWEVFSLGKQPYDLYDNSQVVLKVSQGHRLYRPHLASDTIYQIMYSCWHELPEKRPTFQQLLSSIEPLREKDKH
Summary of the method: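 Ambit KINOMEscan screen at a single concentration across a 250–400 kinase panel, recorded as percent inhibition. Selectivity was expressed as S(90), the fraction of kinases inhibited >90%.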

[7] = biological target: Tyrosine-protein kinase CSK (Homo sapiens) (UniProt P41240); experiment: Inhibition of CSK at 1 uM
Sequence of Tyrosine-protein kinase CSK (Homo sapiens) (P41240 2-450 limits assumed): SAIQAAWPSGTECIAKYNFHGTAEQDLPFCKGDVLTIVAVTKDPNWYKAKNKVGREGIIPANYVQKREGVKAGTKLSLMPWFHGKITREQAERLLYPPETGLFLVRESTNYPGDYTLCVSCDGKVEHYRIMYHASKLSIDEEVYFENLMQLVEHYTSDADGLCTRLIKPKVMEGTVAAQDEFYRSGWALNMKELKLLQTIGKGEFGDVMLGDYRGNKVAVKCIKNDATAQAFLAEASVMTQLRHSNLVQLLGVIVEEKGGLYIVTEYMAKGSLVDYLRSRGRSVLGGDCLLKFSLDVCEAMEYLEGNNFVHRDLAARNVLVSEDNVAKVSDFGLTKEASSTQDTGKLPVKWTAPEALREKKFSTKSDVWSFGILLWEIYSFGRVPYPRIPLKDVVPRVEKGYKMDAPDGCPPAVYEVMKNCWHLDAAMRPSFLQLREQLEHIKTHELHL
Summary of the method: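 Single-concentration screen using Ambit Bioscience KINOMEscan technology across a panel of 250–400 kinases. Per-kinase inhibition from this screen was summarized as S(90), the fraction of kinases inhibited by more than 90%.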

inhibition [1] | inhibition [2] | inhibition [3] | inhibition [4] | inhibition [5] | inhibition [6] | inhibition [7] | Compound
< 50% | < 50% | < 50% | < 50% | < 50% | < 50% | < 50% | CN1CCN(c2ccc(-c3cnc4c(c3)N(Cc3cc(F)ccc3F)CCN4)cn2)CC1
 |  |  |  |  | < 50% | < 50% | O=C(c1ccc(-c2cnc3c(c2)N(Cc2cc(Cl)ccc2C(F)(F)F)CCN3)cc1)N1CCC(N2CCCC2)CC1
 |  |  |  |  | < 50% | < 50% | O=C(c1ccc(-c2cnc3c(c2)N(Cc2cc(Cl)ccc2C(F)(F)F)CCN3)cc1)N1CCCCC1
< 50% | < 50% | < 50% | < 50% | < 50% | < 50% | < 50% | CN1CCN(c2ccc(-c3cnc4c(c3)N(Cc3c(F)ccc(F)c3Cl)CCN4)cn2)CC1
 |  |  |  |  | < 50% | < 50% | COC1CCN(C(=O)c2ccc(-c3cnc4c(c3)N(Cc3cc(Cl)ccc3C(F)(F)F)CCN4)cc2)CC1
 |  |  |  |  | < 50% | < 50% | O=C(O)c1ccc(-c2cnc3c(c2)N(Cc2cc(Cl)ccc2C(F)(F)F)CCN3)cc1
< 50% | < 50% | 88% | < 50% | < 50% | < 50% | < 50% | CC(=O)N1CCN(c2cc(-c3cnc4c(c3)N(Cc3cc(Cl)ccc3C(F)(F)F)CCN4)ccn2)CC1
< 50% | < 50% | 97% | < 50% | < 50% | < 50% | < 50% | FC(F)(F)c1ccc(Cl)cc1CN1CCNc2ncc(-c3ccnc(N4CCNCC4)c3)cc21
< 50% | < 50% | < 50% | < 50% | < 50% | < 50% | < 50% | CN1CCN(c2ccc(-c3cnc4c(c3)N(Cc3cc(Cl)ccc3C(F)(F)F)CCN4)cn2)CC1
< 50% | < 50% | < 50% | < 50% | < 50% | < 50% | < 50% | CN1CCN(c2ccc(-c3cnc4c(c3)N(Cc3cc(Cl)ccc3Cl)CCN4)cn2)CC1
